In ChEMBL document CHEMBL2040797, “Synthesis of benzimidazoles bearing oxadiazole nucleus as anticancer agents” (2012) one finds inhibition of growth data, which are given here for one compound.

The structures appear in SMILES notation.

Holding throughout (format): functional
Assay [1] concerns M14. The experiment in a line: Growth inhibition of human M14 cells at 10 uM after 48 hrs by sulforhodamine B assay. The following applies: M14, 48 h, read-out: GI. A digest of the protocol:
(§1)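 NCI one-dose primary screen at 10 (printed mM) across the 60-line panel. Cells in RPMI 1640 with 5% FBS and 2 mM L-glutamine, plated at 5000–40,000 cells/well and incubated 24 h before dosing. Exposure 48 h at 37 °C, 5% CO2. Adherent cells were fixed with cold TCA, suspension cells fixed after settling. SRB stain, absorbance 515 nm. Reported as percent growth of treated cells relative to control.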
For orientation: In SRB staining, fixed cells bind dye roughly in proportion to their protein.

Assay [2] has as its system HOP-92. The experiment in a line: Growth inhibition of human HOP92 cells at 10 uM after 48 hrs by sulforhodamine B assay. Conditions: HOP-92, 48 h, read-out: GI. A digest of the protocol:
as §1

For assay [3], the system named is UACC-62. The experiment in a line: Growth inhibition of human UACC62 cells at 10 uM after 48 hrs by sulforhodamine B assay. Conditions: UACC-62, 48 h, read-out: GI. A digest of the protocol: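 NCI-60 single-dose screen. Cells grown in RPMI 1640 with 5% FBS and L-glutamine, plated at 5000–40,000 cells/well by doubling time, and preincubated 24 h at 37 °C, 5% CO2. Compound stocks in DMSO, added at one concentration, then incubated 48 h. Adherent cells fixed with cold TCA (10% final), stained with 0.4% SRB, dye solubilized in 10 mM Tris base, A515 read. Reported as percent growth relative to untreated control.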

Assay [4] has as its system K562. The experiment in a line: Growth inhibition of human K562 cells at 10 uM after 48 hrs by sulforhodamine B assay. The following applies: K562, 48 h, read-out: GI. An outline of the steps: as §1

For `O=C(CCc1nnc(-c2ccc(Cl)cc2Cl)o1)c1nc2ccccc2[nH]1`, the inhibition of growth at 10 µM in assay [1] was found to be 44.2%; in assay [2], 93.3%; in assay [3], 57.7%; in assay [4], 97.8%.
